Test results published in ChEMBL document CHEMBL1926575, “Synthesis, biological evaluation and molecular modeling of 1,2,3-triazole analogs of combretastatin A-1” (Bioorg Med Chem, 2012).

Key:
[1] = Inhibition of angiogenesis in endothelial cells assessed as inhibition of tube formation after 18 hrs by inverted microscopic analysis; format: functional, cell-based; details: Endothelial cell
[2] = tested on: MCF7; assay: Cytotoxicity against human MCF7 cells by alamar blue assay; format: functional, cell-based
[3] = target: Tubulin (Sus scrofa, UniProt P02554+P02550); assay: Inhibition of porcine brain tubulin polymerization after 60 mins
How it was run: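 Porcine brain tubulin (50 ul of 11 mg/ml stock) in Mes buffer (0.1 M Mes, 1 mM EGTA, 0.5 mM MgCl2, pH 6.6) with GTP (20 ul of 5 mM stock), plate prechilled 4 °C, drug added in DMSO; A350 recorded at ambient temperature for 60 min against drug blanks. IC50 read graphically as percent of control assembly.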

[4] = tested on: NCI-H460; assay: Cytotoxicity against human NCI-H460 cells by alamar blue assay; format: functional, cell-based
[5] = Cytotoxicity against human fibroblast cells by alamar blue assay; format: cell-based
[6] = tested on: CCRF-CEM; assay: Cytotoxicity against human CEM cells by alamar blue assay; format: functional, cell-based
[7] = tested on: HT-29; assay: Cytotoxicity against human HT-29 cells by alamar blue assay; format: functional, cell-based
[8] = Ratio of CA-1 IC50 to compound IC50 for inhibition of angiogenesis in endothelial cells; format: functional, Endothelial cell

SMILES | IC50 [1] [µM] | IC50 [2] [µM] | IC50 [3] [µM] | IC50 [4] [µM] | IC50 [5] [µM] | IC50 [6] [µM] | IC50 [7] [µM] | Ratio IC50 [8]
COc1ccc(-n2nncc2-c2cc(OC)c(OC)c(OC)c2)c(O)c1O | > 10 | > 100 | > 20 | 26.6 | > 100 | > 100 | 64.3 | –
COc1ccc(-c2cnnn2-c2cc(OC)c(OC)c(OC)c2)c(O)c1O | – | – | 10.1 | – | – | – | – | –
COc1cc(-n2nncc2-c2ccc(OC)c([N+](=O)[O-])c2[N+](=O)[O-])cc(OC)c1OC | 4.4 | 6.1 | > 20 | 0.7 | 31.5 | 26 | 12 | –
COc1ccc(-c2cnnn2-c2cc(OC)c(OC)c(OC)c2)c(N)c1N | 0.3 | 38.8 | 5.2 | 17.3 | > 100 | > 100 | 17.2 | 10
COc1ccc(-c2cnnn2-c2cc(OC)c(OC)c(OC)c2)c(F)c1F | 0.3 | 26.7 | 15.6 | 4.9 | > 100 | > 100 | 1.9 | 10
COc1cc(-n2nncc2-c2ccc3c(c2O)OCO3)cc(OC)c1OC | 3.4 | > 100 | 17.1 | 7.4 | > 100 | > 100 | 8.8 | –
COc1cc(-n2nncc2-c2ccc3c(c2O)OC(C)(C)O3)cc(OC)c1OC | > 10 | 46.3 | > 20 | 16.8 | > 100 | > 100 | > 100 | –
COc1cc(-n2cc(-c3ccc(OC)c([N+](=O)[O-])c3[N+](=O)[O-])nn2)cc(OC)c1OC | > 10 | > 100 | – | 18.2 | > 100 | > 100 | > 100 | –
COc1ccc(-c2cn(-c3cc(OC)c(OC)c(OC)c3)nn2)c(N)c1N | > 10 | > 100 | – | 29.8 | > 100 | > 100 | > 100 | –
COc1ccc(/C=C\c2cc(OC)c(OC)c(OC)c2)cc1O [COMBRETASTATIN A4] | 0.01 | 48.9 | – | 4.4 | > 100 | > 100 | 0.4 | –
COc1ccc(/C=C\c2cc(OC)c(OC)c(OC)c2)c(O)c1O [COMBRETASTATIN A-1] | 3.2 | 75.9 | 3.5 | 1.8 | > 100 | > 100 | 0.9 | –
